Assay results taken from ChEMBL document CHEMBL1127343, “"Glycylcyclines". 3. 9-Aminodoxycyclinecarboxamides” (1994).
Values after ≈ are worked out from the molar mass of the structure shown.

What was measured:
Assay type in all cases: functional
[1] = test system: Escherichia coli; assay: In vitro antibacterial activity was measured on gram negative bacteria Escherichia coli UBMS 90-4 tet-M (ribosomal protection) cell lines
Procedure, shortened: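 Agar dilution MIC on Mueller-Hinton II agar. Inoculum (1–5) × 10^5 CFU/mL, drug range 32–0.004 μg/mL. Plates incubated 18 h at 35 °C in a forced-air incubator. MIC is the lowest concentration that inhibits growth. The strain panel covered tetracycline-sensitive and -resistant strains. Tetracycline, minocycline and doxycycline were run as standards in each assay.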

[2] = test system: Escherichia coli; assay: In vitro antibacterial activity was measured on gram negative bacteria Escherichia coli UBMS 90-5 sensitive cell lines
Procedure, shortened: (§1)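 MIC by agar dilution on Mueller-Hinton II agar; inoculum (1–5) × 10^5 CFU/mL; antibiotic range 32–0.004 μg/mL; plates incubated 18 h at 35 °C in forced-air incubator. MIC taken as lowest concentration inhibiting growth. Tetracycline, minocycline and doxycycline run as standards in each assay.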

[3] = test system: Staphylococcus aureus; assay: In vitro antibacterial activity was measured on gram positive bacteria Staphylococcus aureus UBMS 90-1 tet-M (ribosomal protection) cell lines; procedure, shortened: as §1
[4] = test system: Staphylococcus aureus; assay: In vitro antibacterial activity was measured on gram positive bacteria Staphylococcus aureus UBMS 90-3 sensitive cell lines; procedure, shortened: as §1
[5] = test system: Staphylococcus aureus; assay: In vitro antibacterial activity was measured on gram positive bacteria Staphylococcus aureus smith cell lines; procedure, shortened: as §1
[6] = test system: Staphylococcus aureus; assay: In vitro antibacterial activity was measured on gram positive bacteria Staphylococcus aureus UBMS 88-7 tet-k(efflux resistance) cell lines
[7] = test system: Escherichia coli; assay: In vitro antibacterial activity was measured on gram negative bacteria Escherichia coli J3272 tet-C(efflux resistance) cell lines
[8] = test system: Escherichia coli; assay: In vitro antibacterial activity was measured on gram negative bacteria Escherichia coli PRP-1 tet-a(efflux resistance) cell lines
[9] = test system: Escherichia coli; assay: In vitro antibacterial activity was measured on gram negative bacteria Escherichia coli UBMS 88-1 tet-B(efflux resistance) cell lines

SMILES	MIC [1]	MIC [2]	MIC [3]	MIC [4]	MIC [5]	MIC [6]	MIC [7]	MIC [8]	MIC [9]
CC(C)C[C@H](NC(=O)CN)C(=O)Nc1ccc2c(c1O)C(=O)C1=C(O)[C@]3(O)C(O)=C(C(N)=O)C(=O)[C@@H](N(C)C)C3[C@@H](O)C1[C@H]2C (stereo partly specified)	> 32 µg/mL	> 32 µg/mL	> 32 µg/mL	> 32 µg/mL	16 µg/mL (≈ 25.4 µM)				
CC(C)C[C@H](N)C(=O)NCC(=O)Nc1ccc2c(c1O)C(=O)C1=C(O)[C@]3(O)C(O)=C(C(N)=O)C(=O)[C@@H](N(C)C)C3[C@@H](O)C1[C@H]2C (stereo partly specified)	> 32 µg/mL	> 32 µg/mL	> 32 µg/mL	> 32 µg/mL	16 µg/mL (≈ 25.4 µM)				
COC(=O)Nc1ccc2c(c1O)C(=O)C1=C(O)[C@]3(O)C(O)=C(C(N)=O)C(=O)[C@@H](N(C)C)C3[C@@H](O)C1[C@H]2C (stereo partly specified)	> 32 µg/mL	> 32 µg/mL	16 µg/mL (≈ 30.9 µM)	0.06 µg/mL (≈ 0.116 µM)	0.06 µg/mL (≈ 0.116 µM)	4 µg/mL (≈ 7.73 µM)			
CCCCCCCCCC(=O)Nc1ccc2c(c1O)C(=O)C1=C(O)[C@]3(O)C(O)=C(C(N)=O)C(=O)[C@@H](N(C)C)C3[C@@H](O)C1[C@H]2C (stereo partly specified)	> 32 µg/mL	> 32 µg/mL	> 32 µg/mL	16 µg/mL (≈ 26.1 µM)	> 32 µg/mL				
CNCC(=O)Nc1ccc2c(c1O)C(=O)C1=C(O)[C@]3(O)C(O)=C(C(N)=O)C(=O)[C@@H](N(C)C)C3[C@@H](O)C1[C@H]2C (stereo partly specified)	4 µg/mL (≈ 7.54 µM)	8 µg/mL (≈ 15.1 µM)	8 µg/mL (≈ 15.1 µM)	4 µg/mL (≈ 7.54 µM)	8 µg/mL (≈ 15.1 µM)	> 32 µg/mL	> 32 µg/mL	> 32 µg/mL	
CC(C)C[C@H](NC(=O)[C@@H](N)CC(C)C)C(=O)Nc1ccc2c(c1O)C(=O)C1=C(O)[C@]3(O)C(O)=C(C(N)=O)C(=O)[C@@H](N(C)C)C3[C@@H](O)C1[C@H]2C (stereo partly specified)	> 32 µg/mL	> 32 µg/mL	4 µg/mL (≈ 5.83 µM)	4 µg/mL (≈ 5.83 µM)	8 µg/mL (≈ 11.7 µM)	32 µg/mL (≈ 46.7 µM)			
CC(C)C(=O)Nc1ccc2c(c1O)C(=O)C1=C(O)[C@]3(O)C(O)=C(C(N)=O)C(=O)[C@@H](N(C)C)C3[C@@H](O)C1[C@H]2C (stereo partly specified)	> 32 µg/mL	> 32 µg/mL	> 32 µg/mL	0.5 µg/mL (≈ 0.944 µM)	1 µg/mL (≈ 1.89 µM)				16 µg/mL (≈ 30.2 µM)
C[C@H]1c2ccc(NC(=O)[C@H](Cc3ccccc3)N(C)C)c(O)c2C(=O)C2=C(O)[C@]3(O)C(O)=C(C(N)=O)C(=O)[C@@H](N(C)C)C3[C@@H](O)C21 (stereo partly specified)	16 µg/mL (≈ 25.2 µM)	32 µg/mL (≈ 50.4 µM)	2 µg/mL (≈ 3.15 µM)	1 µg/mL (≈ 1.58 µM)	4 µg/mL (≈ 6.3 µM)				
C[C@H]1c2ccc(NC(=O)[C@@H](N)CCC(N)=O)c(O)c2C(=O)C2=C(O)[C@]3(O)C(O)=C(C(N)=O)C(=O)[C@@H](N(C)C)C3[C@@H](O)C21 (stereo partly specified)	> 32 µg/mL	16 µg/mL (≈ 27.2 µM)	> 32 µg/mL	1 µg/mL (≈ 1.7 µM)	4 µg/mL (≈ 6.81 µM)	32 µg/mL (≈ 54.5 µM)			
C[C@H]1c2ccc(NC(=O)CN)c(O)c2C(=O)C2=C(O)[C@]3(O)C(O)=C(C(N)=O)C(=O)[C@@H](N(C)C)C3[C@@H](O)C21 (stereo partly specified)	8 µg/mL (≈ 15.5 µM)	8 µg/mL (≈ 15.5 µM)	16 µg/mL (≈ 31 µM)	4 µg/mL (≈ 7.74 µM)	8 µg/mL (≈ 15.5 µM)	> 32 µg/mL	> 32 µg/mL	> 32 µg/mL	
CC(=O)Nc1ccc2c(c1O)C(=O)C1=C(O)[C@]3(O)C(O)=C(C(N)=O)C(=O)[C@@H](N(C)C)C3[C@@H](O)C1[C@H]2C (stereo partly specified)	32 µg/mL (≈ 63.8 µM)	8 µg/mL (≈ 16 µM)	> 32 µg/mL	0.25 µg cm··-2	0.5 µg/mL (≈ 0.997 µM)				
C[C@H]1c2ccc(NC(=O)[C@@H](N)CCCCN)c(O)c2C(=O)C2=C(O)[C@]3(O)C(O)=C(C(N)=O)C(=O)[C@@H](N(C)C)C3[C@@H](O)C21 (stereo partly specified)	> 32 µg/mL	> 32 µg/mL	> 32 µg/mL	> 32 µg/mL	> 32 µg/mL	16 µg/mL (≈ 27.2 µM)			
C[C@H]1c2ccc(NC(=O)[C@@H](N)CCC(=O)O)c(O)c2C(=O)C2=C(O)[C@]3(O)C(O)=C(C(N)=O)C(=O)[C@@H](N(C)C)C3[C@@H](O)C21 (stereo partly specified)	> 32 µg/mL	> 32 µg/mL	> 32 µg/mL	32 µg/mL (≈ 54.4 µM)	> 32 µg/mL				
CCCCNCC(=O)Nc1ccc2c(c1O)C(=O)C1=C(O)[C@]3(O)C(O)=C(C(N)=O)C(=O)[C@@H](N(C)C)C3[C@@H](O)C1[C@H]2C (stereo partly specified)	1 µg/mL (≈ 1.75 µM)	0.5 µg/mL (≈ 0.873 µM)	4 µg/mL (≈ 6.99 µM)	0.25 µg/mL (≈ 0.437 µM)	0.5 µg/mL (≈ 0.873 µM)	8 µg/mL (≈ 14 µM)		4 µg/mL (≈ 6.99 µM)	
C[C@H]1c2ccc(NC(=O)[C@@H](N)Cc3c[nH]c4ccccc34)c(O)c2C(=O)C2=C(O)[C@]3(O)C(O)=C(C(N)=O)C(=O)[C@@H](N(C)C)C3[C@@H](O)C21 (stereo partly specified)	4 µg/mL (≈ 6.2 µM)	8 µg/mL (≈ 12.4 µM)	4 µg/mL (≈ 6.2 µM)	2 µg/mL (≈ 3.1 µM)	1 µg/mL (≈ 1.55 µM)	16 µg/mL (≈ 24.8 µM)	32 µg/mL (≈ 49.6 µM)	16 µg/mL (≈ 24.8 µM)	
